{
  "source": "paper PMC6061410",
  "about": "(Clinical Drug Investigation, 2018)",
  "key": {"Effect of food intake": {"assay": "Effect of food intake", "format": "in vivo, human", "conditions": "25 mg; for Cmax: human, plasma, oral, Cmax at steady state, gMean", "method_in_brief": "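Healthy young (25 mg, group 2) and elderly (25 mg, group 5) subjects were dosed once daily with tablets. On day 12, group 2 dosed light-fed (standardised ~500 kcal breakfast 30 min pre-dose) and group 5 dosed light-fasted (no food ≥10 h before until 1 h after). Day 12 plasma profiles were compared with day 14 fasted profiles (no food ≥10 h before until 3.5 h after) as gMean ratios.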"}, "CYP3A4": {"test_system": "CYP3A4", "conditions": "cited from earlier work"}, "Intrinsic solubility": {"assay": "Intrinsic solubility", "format": "physicochemical"}, "[1]": {"conditions": "young subjects, standardised light breakfast"}},
  "data": [
    {"smiles": "C[C@@H](Oc1ccc(S(C)(=O)=O)cc1C(=O)N1C[C@@H]2C[C@]2(c2cc(C(F)(F)F)on2)C1)C(F)(F)F", "note": "[BI 425809]", "values": [
      {"measurement": "gMean ratio (light fed:light fasted) steady-state AUC", "setting": "Effect of food intake", "value": 105.2, "unit": "%"},
      {"measurement": "gMean ratio (light fed:light fasted) steady-state Cmax", "setting": "Effect of food intake", "value": 106.8, "unit": "%"},
      {"measurement": "gMean ratio (light fasted:fasted) steady-state AUC", "setting": "Effect of food intake; elderly subjects", "value": 104.5, "unit": "%"},
      {"measurement": "gMean ratio (light fasted:fasted) steady-state Cmax", "setting": "Effect of food intake; elderly subjects", "value": 108.3, "unit": "%"},
      {"measurement": "gMean ratio (light fed:fasted) steady-state AUC", "setting": "Effect of food intake; young subjects", "value": 114.0, "unit": "%"},
      {"measurement": "gMean ratio (light fed:fasted) steady-state Cmax", "setting": "Effect of food intake; young subjects", "value": 123.2, "unit": "%"},
      {"measurement": "increase in steady-state AUC, light fed compared with fasted", "setting": "Effect of food intake; [1]", "value": 14, "unit": "%"},
      {"measurement": "increase in steady-state Cmax, light fed compared with fasted", "setting": "Effect of food intake; [1]", "value": 23, "unit": "%"},
      {"measurement": "Cmax", "setting": "Effect of food intake; healthy elderly subjects, fasted", "value": 611, "unit": "nM"},
      {"measurement": "Cmax", "setting": "Effect of food intake; healthy elderly subjects, light fasted", "value": 662, "unit": "nM"},
      {"measurement": "Cmax", "setting": "Effect of food intake; healthy young subjects, fasted", "value": 574, "unit": "nM"},
      {"measurement": "Cmax", "setting": "Effect of food intake; healthy young subjects, fed (light fed)", "value": 707, "unit": "nM"},
      {"measurement": "role of CYP3A4 in metabolic pathway", "setting": "CYP3A4; drug–drug interaction study confirming in-vitro data", "value": "major component of the BI 425809 metabolic pathway"},
      {"measurement": "CYP3A4 induction", "setting": "CYP3A4; in-vitro and clinical studies", "value": "has the potential to induce CYP3A4 activity"},
      {"measurement": "metabolising enzyme", "setting": "CYP3A4; in-vitro and clinical studies", "value": "primarily metabolised by CYP3A4"},
      {"measurement": "intrinsic solubility", "setting": "Intrinsic solubility", "value": "low intrinsic solubility"}
    ]}
  ]
}
